Four molecules from ChEMBL document CHEMBL1123538, “Inhibitors of human purine nucleoside phosphorylase. Synthesis, purine nucleoside phosphorylase inhibition, and T-cell cytotoxicity of 2,5-diaminothiazolo[5,4-d]pyrimidin-7(6H)-one and 2,5-diaminothiazolo[4,5-d]pyrimidin-7(6H)-one. Two thio isosteres of 8-aminoguanine” (J Med Chem, 1986) can be followed below.

pIC50: −log10 of the molar value.

The species entered for assay [1] is Homo sapiens. In words: Cytotoxicity was evaluated against human MGL-8 B -lymphoblasts (Presence of 10 uM 2'-deoxyguanosine (W/GdR)). Type of assay: functional. Conditions: MGL8. The gist of the method: (§1)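 Cell growth measured as [3H]thymidine uptake. Lines kept in RPMI 1640 with 10% heat-inactivated fetal calf serum, L-glutamine and penicillin-streptomycin; assay run in RPMI 1640 plus 10% heat-inactivated horse serum.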

The species entered for assay [2] is Homo sapiens. In words: Cytotoxicity was evaluated against human MGL-8 B -lymphoblasts (absence of 10 uM 2'-deoxyguanosine (Wo/GdR)). Type of assay: functional. As to conditions: MGL8. The gist of the method: as §1
Assay [3] has as its system MOLT-4. In words: Cytotoxicity was evaluated against human MOLT-4 T-lymphoblasts (absence of 10 uM 2'-deoxyguanosine (Wo/GdR)). Type of assay: functional, cell-based. The gist of the method: as §1
Assay [4] has as its system MOLT-4. In words: Cytotoxicity was evaluated against human MOLT-4 T-lymphoblasts (presence of 10 uM 2'-deoxyguanosine (W/GdR)). Type of assay: functional, cell-based. The gist of the method:
as §1

Assay [5] concerns the target T1, Purine nucleoside phosphorylase (Homo sapiens, UniProt P00491).
T1 sequence (P00491 whole entry): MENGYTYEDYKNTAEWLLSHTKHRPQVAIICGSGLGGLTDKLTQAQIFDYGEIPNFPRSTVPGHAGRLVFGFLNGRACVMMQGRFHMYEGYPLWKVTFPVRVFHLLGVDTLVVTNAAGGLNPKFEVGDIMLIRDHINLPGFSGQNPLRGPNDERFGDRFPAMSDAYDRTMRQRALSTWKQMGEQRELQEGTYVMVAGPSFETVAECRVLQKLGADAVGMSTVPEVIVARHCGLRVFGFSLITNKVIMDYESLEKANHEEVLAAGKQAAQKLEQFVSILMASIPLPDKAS
In words: Compound was evaluated for 50% inhibition of purine nucleoside phosphorylase activity by was measured by the conversion of [8-14C]-inosine to [8-14C]-hypoxanthine. It counts as functional.

For the molecule `Nc1nc(O)c2nc(N)n([C@@H]3O[C@H](CO)[C@@H](O)[C@H]3O)c2n1`, the pIC50 was below 3.30 in the assay listed under Homo sapiens [1], below 3.30 in the assay listed under Homo sapiens [2], around 3.30 in the assay on MOLT-4 [3] and 5.49 in the assay with MOLT-4 [4].

Consider `Nc1nc2sc(N)nc2c(=O)[nH]1`, for which the pIC50 in the assay filed under Homo sapiens [1] is below 4.30; in the assay filed under Homo sapiens [2], below 4.30; in the assay with MOLT-4 [3], below 4.30; in the assay on MOLT-4 [4], below 4.30; in assay [5], 3.85.

For `Nc1nc2nc(N)sc2c(=O)[nH]1`, the pIC50 in the assay listed under Homo sapiens [1] is below 4.30; in the assay listed under Homo sapiens [2] it was below 4.30; in the assay with MOLT-4 [3], below 4.30; with MOLT-4 [4] it was below 4.30; in assay [5] it was around 3.48.

With `Nc1nc2[nH]c(N)nc2c(=O)[nH]1` [8-AMINOGUANINE], the pIC50 is below 3.30 in the assay listed under Homo sapiens [1]; below 3.30 in the assay listed under Homo sapiens [2]; around 3.40 with MOLT-4 [3]; 5.63 with MOLT-4 [4]; 5.81 in assay [5].

As usually defined, the pIC50 is −log10 of the IC50, conventionally taken in molar units.
